# Experimental data published in ChEMBL document CHEMBL1153760, “Identification and structure-activity relationships of chromene-derived selective estrogen receptor modulators for treatment of postmenopausal symptoms” (J Med Chem, 2009).
# Calls of active or inactive are those of the source. The rule behind the calls is not given here.
# What was measured:
# [1] = tested on: Rattus norvegicus; assay: Decrease in bone resorption in ovariectomized rat assessed as decrease in urine deoxypyridinoline level at 0.1 to 1 mg/kg, po administered daily measured after 2 weeks; type: functional, organism-based
# Procedure, shortened: (§1)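 Adult (>6 months) female rats, housed singly on a casein-based diet, ovariectomized under sterile conditions and anesthesia; 6-14 per group. From 24 h after surgery, daily oral gavage of an aqueous suspension in 0.5% Methocel for 2 or 6 weeks. […] Urine deoxypyridinoline measured as bone-resorption marker.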
# [2] = tested on: Rattus norvegicus; assay: Decrease in plasma cholesterol level in po dosed ovariectomized rat osteopenia model administered daily measured after 2 weeks; type: functional, organism-based
# [3] = Cmax in rats after 10 mg/kg oral dose; type: ADME, organism-based; parameters: dose 10 mg/kg, route oral; conditions: rat, in vivo
# Procedure, shortened: (§2)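 Single-dose rat pharmacokinetics. IV dosing at 1-3 mg/kg as a solution in 10% β-cyclodextrin; oral gavage at 10 mg/kg as a uniform suspension in 0.5% methylcellulose. Blood (0.5 mL) collected into heparinized tubes by orbital sinus puncture after dosing. Plasma extracted into acetonitrile with an internal standard and analysed by LC-MS-MS against standards to obtain PK parameters.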
# [4] = biological target: T1, Estrogen receptor (Homo sapiens, UniProt P03372); assay: Displacement of radiolabeled estrogen from estrogen receptor alpha by scintillation counting
# T1 sequence (P03372 whole entry): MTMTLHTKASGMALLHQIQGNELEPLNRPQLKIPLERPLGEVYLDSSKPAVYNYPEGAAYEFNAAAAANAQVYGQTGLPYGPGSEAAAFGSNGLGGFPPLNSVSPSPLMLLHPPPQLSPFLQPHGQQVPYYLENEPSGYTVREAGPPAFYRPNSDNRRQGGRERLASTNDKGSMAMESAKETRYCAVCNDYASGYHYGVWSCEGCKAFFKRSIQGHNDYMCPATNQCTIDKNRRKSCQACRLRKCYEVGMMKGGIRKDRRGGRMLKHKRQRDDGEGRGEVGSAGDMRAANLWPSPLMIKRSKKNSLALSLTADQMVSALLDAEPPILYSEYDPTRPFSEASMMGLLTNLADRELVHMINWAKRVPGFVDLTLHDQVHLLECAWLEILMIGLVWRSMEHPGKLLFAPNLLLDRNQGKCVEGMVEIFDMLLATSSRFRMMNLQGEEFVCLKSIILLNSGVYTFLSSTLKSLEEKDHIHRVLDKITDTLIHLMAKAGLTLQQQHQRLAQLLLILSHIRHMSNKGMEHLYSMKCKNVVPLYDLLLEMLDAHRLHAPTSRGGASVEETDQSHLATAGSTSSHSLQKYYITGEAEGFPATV
# [5] = biological target: Estrogen receptor beta (Homo sapiens, UniProt Q92731); assay: Inhibition of fluormone ES2 binding to estrogen receptor beta after 1 hr by fluorescence polarization assay
# Chain of Estrogen receptor beta (Q92731 whole entry): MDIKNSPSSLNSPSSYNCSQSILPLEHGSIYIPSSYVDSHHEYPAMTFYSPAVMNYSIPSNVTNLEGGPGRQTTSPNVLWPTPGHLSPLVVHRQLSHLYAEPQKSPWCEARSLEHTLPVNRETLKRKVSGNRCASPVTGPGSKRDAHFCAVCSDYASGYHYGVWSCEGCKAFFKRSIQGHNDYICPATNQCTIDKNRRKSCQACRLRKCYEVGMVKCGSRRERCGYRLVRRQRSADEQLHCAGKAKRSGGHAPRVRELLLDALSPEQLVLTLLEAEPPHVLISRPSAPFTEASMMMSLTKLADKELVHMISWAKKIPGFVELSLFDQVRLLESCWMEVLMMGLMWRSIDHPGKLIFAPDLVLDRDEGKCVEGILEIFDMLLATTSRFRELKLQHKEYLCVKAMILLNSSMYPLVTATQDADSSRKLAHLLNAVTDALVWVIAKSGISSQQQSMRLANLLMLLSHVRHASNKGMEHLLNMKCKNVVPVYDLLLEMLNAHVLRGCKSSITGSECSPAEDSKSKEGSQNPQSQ
# [6] = Tmax in rat at 10 mg/kg, po administered as single dose by LC-MS/MS analysis; type: ADME, organism-based; parameters: dose 10 mg/kg, route oral; conditions: in vivo; procedure, shortened: as §2
# [7] = AUC in rat at 10 mg/kg, po administered as single dose by LC-MS/MS analysis; type: ADME, organism-based; parameters: dose 10 mg/kg, route oral; conditions: plasma; procedure, shortened: as §2
# [8] = tested on: Rattus norvegicus; assay: Metabolic stability in rat assessed as 8-Methoxy-6R-(-)-[4-(2-piperidin-1-ylethoxy)phenyl]-11,12-dihydro-5H-6,13-dioxabenzo[3,4]cyclohepta-[1,2-a]naphthalen-2-ol Tmax at 2 mg/kg, iv administered as single dose by LC-MS/MS analysis; type: ADME, organism-based; parameters: dose 2 mg/kg, route intravenous; conditions: in vivo; procedure, shortened: as §2
# [9] = tested on: Rattus norvegicus; assay: Increase in uterine weight in po dosed ovariectomized rat osteopenia model administered daily measured after 2 weeks; type: functional, organism-based
# [10] = tested on: Rattus norvegicus; assay: Estrogenic activity in ovariectomized rat assessed as minor increase in uterine epithelial thickness at 0.1 to 1 mg/kg, po administered daily measured after 6 week by immunohistochemical analysis; type: functional, organism-based
# [11] = biological target: T1, Estrogen receptor; assay: Antagonist activity at estrogen receptor in human Ishikawa cells assessed as 17-beta-estradiol-induced alkaline phosphatase activity after 3 days by chemiluminescence assay; type: functional, cell-based
# [12] = Oral bioavailability in rat at 10 mg/kg administered as single dose by LC-MS/MS analysis; type: ADME, organism-based; conditions: in vivo; procedure, shortened: as §2
# [13] = organism: Rattus norvegicus; assay: animal or person; type: functional; conditions: Uterus, 72 h, route oral
# [14] = tested on: Rattus norvegicus; assay: Metabolic stability in rat assessed as 8-Methoxy-6R-(-)-[4-(2-piperidin-1-ylethoxy)phenyl]-11,12-dihydro-5H-6,13-dioxabenzo[3,4]cyclohepta-[1,2-a]naphthalen-2-ol Tmax at 10 mg/kg, po administered as single dose by LC-MS/MS analysis; type: ADME, organism-based; parameters: dose 10 mg/kg, route oral; conditions: in vivo; procedure, shortened: as §2
# [15] = Half life in rat at 10 mg/kg, po administered as single dose by LC-MS/MS analysis; type: ADME, organism-based; parameters: dose 10 mg/kg, route oral; conditions: in vivo; procedure, shortened: as §2
# [16] = tested on: Rattus norvegicus; assay: Metabolite Cmax in rats after 2 mg/kg JNJ-1968990 intravenous dose; type: ADME, organism-based; parameters: dose 2 mg/kg, route intravenous; conditions: in vivo; procedure, shortened: as §2
# [17] = tested on: Rattus norvegicus; assay: Metabolite Cmax in rats after 10 mg/kg JNJ-1968990 oral dose; type: ADME, organism-based; parameters: dose 10 mg/kg, route oral; conditions: in vivo; procedure, shortened: as §2
# [18] = tested on: Rattus norvegicus; assay: Decrease in plasma cholesterol level in ovariectomized rat osteopenia model at 0.3 mg/kg, po administered daily measured after 6 weeks; type: functional; parameters: scale not given: the % may be the effect or the level left
# [19] = tested on: Rattus norvegicus; assay: Decrease in plasma cholesterol level in ovariectomized rat osteopenia model at 0.01 to 0.1 mg/kg, po administered daily measured after 6 weeks; type: functional; parameters: scale not given: the % may be the effect or the level left; conditions: dose mg/kg 0.01-0.1
# [20] = tested on: Rattus norvegicus; assay: Effect on bone turnover in po dosed ovariectomized rat assessed as prevention of tibial bone loss administered daily measured after 6 weeks by ex vivo peripheral quantitative computerized tomography; type: functional, organism-based
# [21] = Half life in rat at 2 mg/kg, iv administered as single dose by LC-MS/MS analysis; type: ADME, organism-based; parameters: dose 2 mg/kg, route intravenous; conditions: in vivo; procedure, shortened: as §2
# [22] = tested on: Rattus norvegicus; assay: Decrease in bone resorption in ovariectomized rat assessed as decrease in urine deoxypyridinoline level at 0.003 to 0.3 mg/kg, po administered daily measured after 6 weeks; type: functional, organism-based; procedure, shortened: as §1
# [23] = tested on: Rattus norvegicus; assay: Estrogenic activity in ovariectomized rat assessed as minor increase in uterine epithelial thickness at 0.001 to 0.3 mg/kg, po administered daily measured after 6 week by immunohistochemical analysis; type: functional, organism-based
# [24] = tested on: Rattus norvegicus; assay: Decrease in plasma cholesterol level in ovariectomized rat osteopenia model at 0.03 mg/kg, po administered daily measured after 6 weeks; type: functional; parameters: scale not given: the % may be the effect or the level left
# [25] = AUC in rat at 2 mg/kg, iv administered as single dose by LC-MS/MS analysis; type: ADME, organism-based; parameters: dose 2 mg/kg, route intravenous; conditions: plasma; procedure, shortened: as §2
# [26] = tested on: Rattus norvegicus; assay: Effect on bone turnover in ovariectomized rat assessed as prevention of tibial bone density at 0.3 mg/kg, po administered daily measured after 6 weeks by ex vivo peripheral quantitative computerized tomography; type: functional, organism-based; parameters: dose 0.3 mg/kg
# [27] = tested on: Rattus norvegicus; assay: Decrease in plasma cholesterol level in ovariectomized rat osteopenia model at 0.003 to 0.3 mg/kg, po administered daily measured after 2 weeks; type: functional, organism-based
# [28] = Tmax in rat at 2 mg/kg, iv administered as single dose by LC-MS/MS analysis; type: ADME, organism-based; parameters: dose 2 mg/kg, route intravenous; conditions: in vivo; procedure, shortened: as §2
# [29] = Cmax in rats after 2 mg/kg intravenous dose; type: ADME, organism-based; parameters: dose 2 mg/kg, route intravenous; conditions: rat, in vivo; procedure, shortened: as §2
# [30] = tested on: Rattus norvegicus; assay: Increase in vaginal fluidity in po dosed ovariectomized rat administered daily measured after 2 weeks […]; type: functional, organism-based
# Procedure, shortened: (§3)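 Ovariectomized adult female rats dosed daily by oral gavage (0.5% Methocel suspension) for 2 or 6 weeks from 24 h after surgery. Vaginal fluid collected with a cotton swab and its absolute weight determined per animal.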
# [31] = tested on: Rattus norvegicus; assay: Estrogenic activity in ovariectomized rat assessed as increase in uterine epithelial thickness at 0.1 mg/kg, po administered daily measured after 6 week by immunohistochemical analysis; type: functional, organism-based; parameters: dose 0.1 mg/kg
# [32] = tested on: Rattus norvegicus; assay: Increase in uterine weight in po dosed ovariectomized rat osteopenia model administered daily measured after 6 weeks; type: functional, organism-based
# [33] = tested on: Rattus norvegicus; assay: Increase in vaginal fluidity in ovariectomized rat at 0.1 mg/kg, po administered daily measured after 6 weeks by cytology analysis; type: functional, organism-based; parameters: dose 0.1 mg/kg; procedure, shortened: as §3
# [34] = tested on: Rattus norvegicus; assay: Increase in uterine weight in ovariectomized rat osteopenia model at 1 mg/kg, po administered daily measured after 6 weeks; type: functional, organism-based; parameters: dose 1 mg/kg
# [35] = tested on: Rattus norvegicus; assay: Decrease in tail skin temperature rise in morphine-addicted Sprague-Dawley rat hot flush model at 0.01 to 10 mg/kg, po administered daily measured for 60 mins after naloxone-induced morphine withdrawal; type: functional, organism-based
# Procedure, shortened: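 Ovariectomized adult female Sprague-Dawley rats (3 months), 8-25 per group; oral gavage starting 6 days post-ovariectomy, sesame oil vehicle, suspension. Morphine given sc at 75 and 150 mg on treatment days 3 and 5. On the last day, under ketamine (80 mg/kg, im), tail thermistor; baseline about 20 min, then naloxone 2.0 mg/kg sc and tail skin temperature recorded 60 min. Multiple comparisons at each time point.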
structure (smiles),measurement,setting,value
COc1ccc2c(c1)O[C@H](c1ccc(OCCN3CCCCC3)cc1)C1=C2CCOc2cc(O)ccc21,Activity,[1],Active
same,Activity,[2],Active
same,Cmax,[3],219 ng/mL
same,IC50,[4],0.009 µM
same,IC50,[5],0.007 µM
same,Tmax,[6],6 h
same,AUC,[7],6920 ng·h/mL
same,Tmax,[8],8 h
same,Activity,[9],inactive
same,Activity,[10],Active
same,IC50,[11],0.259 µM
same,bioavailability,[12],58%
same,inhibition in vivo at 1 mg/kg,[13],99%
same,Tmax,[14],6 h
same,half-life,[15],19.8 h
same,Cmax_metabolite,[16],7.6 ng/mL
same,Cmax_metabolite,[17],33.3 ng/mL
COc1ccc2c(c1)O[C@H](c1ccc(OCCN3CCCCC3)cc1)C1=C2CCOc2cc(OC)ccc21,Activity,[18],50%
same,Activity,[19],60%
same,Activity,[20],Dose-dependent effect
same,half-life,[21],5.82 h
same,Activity,[22],Active
same,Cmax,[3],168 ng/mL
same,IC50,[4],0.064 µM
same,Activity,[23],Active
same,Activity,[24],50%
same,IC50,[5],Not Active
same,AUC,[25],1390 ng·h/mL
same,Tmax,[6],5 h
same,Activity,[26],Active
same,Activity,[27],Active
same,AUC,[7],2270 ng·h/mL
same,Tmax,[28],4.8 min
same,Cmax,[29],1040 ng/mL
same,Activity,[30],Dose-dependent effect
same,IC50,[11],1.74 µM
same,Activity,[31],Active
same,Activity,[32],Dose-dependent effect
same,Activity,[33],Active
same,bioavailability,[12],30.8%
same,inhibition in vivo at 1 mg/kg,[13],121%
same,Activity,[34],inactive
same,Activity,[35],Active
same,half-life,[15],7.2 h
